Assay results as given in ChEMBL document CHEMBL1154322, “Optimization of the antitumor efficacy of a synthetic mitochondrial toxin by increasing the residence time in the cytosol” (J Med Chem, 2009).
pIC50: −log10 of the molar value. Calls of active or inactive are those of the source. The calls are words filed in the database; no cut-off is given here.

Assays:
[1] = Drug accumulation in BAEC in presence of MRP1/2 inhibitor Reversan by inductively coupled plasma spectrometry relative to untreated control; assay type: ADME, Bos taurus; settings: cattle
Procedure, shortened: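 BAE cells incubated 2 h with 50 μM arsenical with or without 5 μM Reversan; cellular arsenic by inductively coupled plasma spectrometry, expressed as % increase in accumulation; triplicates, two experiments.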

[2] = Antiproliferative activity against mouse bEND.3 cells after 72 hrs by MTT assay; assay type: functional, cell-based; settings: BEND3, 72 h
Procedure, shortened: (§1)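 Cells seeded in 96-well plates, attached overnight at 37 °C, 5% CO2, then cultured 72 h in medium with 10% fetal calf serum plus compound. Viability by MTT, formazan dissolved in DMSO, absorbance 550 nm; expressed as % of untreated control; IC50 = concentration inhibiting proliferation by 50%.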

K562 = assay: Antiproliferative activity against human K562 cells after 72 hrs by MTT assay; assay type: functional, cell-based; settings: K562, 72 h; procedure, shortened: as §1
HT-1080 = assay: Antiproliferative activity against human HT1080 cells after 72 hrs by MTT assay; assay type: functional, cell-based; settings: HT-1080, 72 h; procedure, shortened: as §1
HCT-116 = assay: Antiproliferative activity against human HCT116 cells after 72 hrs by MTT assay; assay type: functional, cell-based; settings: HCT-116, 72 h; procedure, shortened: as §1
PANC-1 = assay: Antiproliferative activity against human PANC1 cells after 72 hrs by MTT assay; assay type: functional, cell-based; settings: PANC-1, 72 h; procedure, shortened: as §1
[3] = Antiproliferative activity against HMEC1 cells after 72 hrs by MTT assay; assay type: functional, cell-based; settings: Homo sapiens, HMEC-1, 72 h; procedure, shortened: as §1
[4] = Antiproliferative activity against MDCK2 cells after 72 hrs by MTT assay; assay type: functional, cell-based; settings: Canis lupus familiaris, MDCK-II; procedure, shortened: as §1
BXPC-3 [5] = assay: Antiproliferative activity against human BxPC3 cells after 72 hrs by MTT assay; assay type: functional, cell-based; settings: BXPC-3, 72 h; procedure, shortened: as §1
[6] = (§2) Antiproliferative activity against BAEC after 72 hrs by MTT assay; assay type: functional, Bos taurus; procedure, shortened: as §1
MCF7 = assay: Antiproliferative activity against human MCF7 cells after 72 hrs by MTT assay; assay type: functional, cell-based; settings: MCF7, 72 h; procedure, shortened: as §1
[7] = tested on: Lewis lung carcinoma cell line; assay: Antiproliferative activity against mouse LLC cells after 72 hrs by MTT assay; assay type: functional, cell-based; procedure, shortened: as §1
[8] = Antiproliferative activity against BAEC after 72 hrs by MTT assay in presence of 20 uM gamma-glutamyl cysteine synthase inhibitor buthionine sulfoximine; assay type: functional, cell-based; settings: Bos taurus
BAEC [9] = assay: Antiproliferative activity against MRP1/2 inhibitor Reversan pretreated BAEC at 0.3 uM after 72 hrs by MTT assay; assay type: functional, cell-based; settings: Bos taurus
Procedure, shortened: (§3)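 BAE cells pretreated 30 min with 15 μM MK571 or 2 μM Reversan, then incubated with 0.3 μM compound for 72 h; viability by MTT as % of control; mean ± SD of triplicates.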

Mus musculus [10] = assay: Toxicity in human BxPC3 cells xenografted BALB/c mouse at 0.25 mg/kg/day, sc for 28 days; assay type: organism-based, BXPC-3; parameters: route subcutaneous; settings: in vivo, 672 h
Procedure, shortened: (§4)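 Female Balb C nude mice bearing s.c. BxPC-3 tumors given compound via 28-day s.c. flank micro-osmotic pumps; animal weight measured every 2 or 3 days and signs of toxicity observed.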

HEK293 [11] = assay: Resistance index, ratio of IC50 for HEK293 cells overexpressing MRP5 to IC50 for wild type HEK293 cells; assay type: functional, Homo sapiens
Procedure, shortened: (§5)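 Transfected MDCKII (MRP1-3), HEK293 (MRP4, MRP5) or MEF3.8 (MRP6, MDR1, BCRP) lines grown in DMEM with 10% calf serum; IC50 for proliferation arrest of each transfectant divided by IC50 of non-transfected parental cells.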

[12] = Drug accumulation in BAEC assessed as accumulation rate up to 4 hrs by inductively coupled plasma spectrometry relative to 4-(N-(S-Glutathionylacetyl)amino)phenylarsonous acid; assay type: ADME, Bos taurus; settings: cattle
Procedure, shortened: (§6)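 BAE cells seeded in 6-well plates, attached overnight, fresh medium, then 50 μM arsenical for up to 4 h; cytosolic arsenic by inductively coupled plasma spectrometry; accumulation rate (pmol As per 10^6 cells per min) from linear least-squares fit; triplicates.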

BXPC-3 [13] = assay: Antitumor activity against human BxPC3 cells xenografted in BALB/c mouse assessed as tumor doubling time at 0.5 mg/kg/day, sc (Rvb= 9.4 +/- 1.4 days); assay type: functional; settings: route subcutaneous
[14] = Potency ratio, ratio of IC50 for 4-(N-(S-Glutathionylacetyl)amino)phenylarsonous acid to compound for BAEC after 48 hrs by propidium iodide staining; assay type: functional, Bos taurus
[15] = Resistance index, ratio of IC50 for MDCK2 cells overexpressing MRP1 to IC50 for wild type MDCK2 cells; assay type: functional, Canis lupus familiaris; procedure, shortened: as §5
BXPC-3 [16] = assay: Antitumor activity against human BxPC3 cells xenografted in BALB/c mouse assessed as tumor doubling time at 0.25 mg/kg/day, sc (Rvb= 9.4 +/- 1.4 days); assay type: functional; settings: route subcutaneous
BAEC [17] = assay: Antiproliferative activity against MRP1/2 inhibitor MK571 pretreated BAEC at 0.3 uM after 72 hrs by MTT assay; assay type: functional; settings: Bos taurus; procedure, shortened: as §3
[18] = Reduction of cell viability in BAEC after 48 hrs by propidium iodide staining; assay type: functional, cell-based; settings: Bos taurus
BXPC-3 [19] = assay: Antitumor activity against human BxPC3 cells xenografted in BALB/c mouse assessed as tumor doubling time at 5 mg/kg/day, sc dosed for 18 days; assay type: functional, organism-based
[20] = Drug accumulation in BAEC assessed as accumulation rate up to 4 hrs by inductively coupled plasma spectrometry relative to 4-(N-(S-cysteinylglycylacetyl)amino)phenylarsonous acid; assay type: ADME, Bos taurus; settings: cattle; procedure, shortened: as §6
[21] = Resistance index, ratio of IC50 for MDCK2 cells overexpressing MRP3 to IC50 for wild type MDCK2 cells; assay type: functional, Canis lupus familiaris; procedure, shortened: as §5
[22] = Potency ratio, ratio of IC50 for 4-(N-(S-cysteinylacetyl)amino)phenylarsonous acid to compound for BAEC after 24 hrs by MTT assay; assay type: functional, Bos taurus
BXPC-3 [23] = assay: Antiangiogenic activity against human BxPC3 cells xenografted in BALB/c mouse assessed as reduction of tumor blood vessel density at 0.25 mg/kg/day, sc dosed for 18 days; assay type: functional, organism-based
Procedure, shortened: (§7)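 Female 7-9 week Balb C nude mice given 3 × 10^6 BxPC-3 cells s.c. in proximal midline; at ~50 mm3, randomized and given s.c. flank micro-osmotic pumps (vehicle or 0.25 mg/kg/day) for 18 days. Excised tumors formalin-fixed, paraffin sections immunostained for CD31 (microvessels counted in five hot spots) or PCNA (positive cells per 100 tumor cells, three fields); one-way ANOVA.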

BAEC [24] = assay: Antiproliferative activity against OATP inhibitor DIDS pretreated BAEC at 3 uM after 24 hrs by MTT assay; assay type: functional, cell-based; settings: Bos taurus
Procedure, shortened: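 BAE cells untreated or pretreated 30 min with 500 μM DIDS, then 3 μM compound for 24 h; viability by MTT, % of control; triplicates, two experiments.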

Mus musculus [25] = assay: Toxicity in human BxPC3 cells xenografted BALB/c mouse at 0.5 mg/kg/day, sc for 28 days; assay type: organism-based, BXPC-3; parameters: route subcutaneous; settings: in vivo, 672 h; procedure, shortened: as §4
[26] = Antiproliferative activity against BAEC after 72 hrs by MTT assay in presence of 100 uM gamma-glutamyl cysteine synthase inhibitor buthionine sulfoximine; assay type: functional, Bos taurus
HEK293 [27] = assay: Resistance index, ratio of IC50 for HEK293 cells overexpressing MRP4 to IC50 for wild type HEK293 cells; assay type: functional, Homo sapiens; procedure, shortened: as §5
[28] = Antiproliferative activity against BAEC after 72 hrs by MTT assay in presence of 3 uM MRP1/2 inhibitor Reversan; assay type: functional, cell-based; settings: Bos taurus
HEK293 [29] = assay: Resistance index, ratio of IC50 for mouse MEF3.8 cells overexpressing MRP6 to IC50 for wild type […]; assay type: functional
BAEC [30] = assay: as §2; assay type: functional; settings: Bos taurus; procedure, shortened: as §1
[31] = Drug accumulation in BAEC assessed as accumulation rate up to 4 hrs by inductively coupled plasma spectrometry relative to 4-(N-(S-cysteinylacetyl)amino)phenylarsonous acid; assay type: ADME, Bos taurus; settings: cattle; procedure, shortened: as §6
HEK293 [32] = assay: Resistance index, ratio of IC50 for mouse MEF3.8 cells overexpressing BCRP to IC50 for wild type […]; assay type: functional
BXPC-3 [33] = assay: Antitumor activity against human BxPC3 cells xenografted in BALB/c mouse assessed as reduction of tumor proliferative index at 0.25 mg/kg/day, sc dosed for 18 days; assay type: functional, organism-based; procedure, shortened: as §7
HEK293 [34] = assay: Resistance index, ratio of IC50 for mouse MEF3.8 cells overexpressing MDR1 to IC50 for wild type […]; assay type: functional
[35] = Potency ratio, ratio of IC50 for 4-(N-(S-cysteinylglycylacetyl)amino)phenylarsonous acid to compound for BAEC after 24 hrs by MTT assay; assay type: functional, Bos taurus
BXPC-3 [36] = assay: Potency ratio, ratio of antitumor activity of 4-(N-(S-Glutathionylacetyl)amino)phenylarsonous acid to compound antitumor activity against human BxPC3 cells xenografted in BALB/c; assay type: functional
[37] = Resistance index, ratio of IC50 for MDCK2 cells overexpressing MRP2 to IC50 for wild type MDCK2 cells; assay type: functional, Canis lupus familiaris; procedure, shortened: as §5
[38] = Antiproliferative activity against BAEC after 72 hrs by MTT assay in presence of 3 uM MRP1/2 inhibitor Reversan and 20 uM gamma-glutamyl cysteine synthase inhibitor buthionine sulfoximine; assay type: functional, cell-based; settings: Bos taurus
[39] = Potency ratio, ratio of IC50 for 4-(N-(S-Glutathionylacetyl)amino)phenylarsonous acid to compound for BAEC after 24 hrs by MTT assay; assay type: functional, Bos taurus

With `N[C@H](CSCC(=O)Nc1ccc([As](O)O)cc1)C(=O)NCC(=O)O` as the compound, how does the Drug uptake [1] read?
The Drug uptake was 197%.

With `N[C@@H](CCC(=O)N[C@@H](CSCC(=O)Nc1ccc([As](O)O)cc1)C(=O)NCC(=O)O)C(=O)O` as the compound, how does the pIC50 [2] read?
Its pIC50 is 4.38.

And the pIC50 (K562)?
The pIC50 was 4.85.

And the pIC50 (HT-1080)?
Its pIC50 is 4.60.

And the pIC50 (HCT-116)?
The pIC50 was 4.37.

And the pIC50 (PANC-1)?
Its pIC50 is 4.37.

What about the pIC50 [3] of the same compound?
The pIC50 was 4.64.

And the pIC50 [4]?
Its pIC50 is 4.89.

What about the pIC50 (BXPC-3 [5]) of the same compound?
The pIC50 was 3.57.

What about the pIC50 ([6]; Bos taurus, BAEC, 72 h) of the same compound?
Its pIC50 is 5.00.

What about the pIC50 (MCF7) of the same compound?
The pIC50 was 4.29.

And the pIC50 [7]?
The pIC50 was 4.39.

With `N[C@H](CSCC(=O)Nc1ccc([As](O)O)cc1)C(=O)O` as the compound, how does the Drug uptake [1] read?
Its Drug uptake is 114%.

What does the source list for `CC(C)(SCC(=O)Nc1ccc([As](O)O)cc1)[C@@H](N)C(=O)O`?
pIC50 [8]: 7.15; Activity (BAEC [9]): Active; pIC50 [2]: 5.60; Activity (Mus musculus [10]): Non-toxic; Drug uptake [1]: 52%; pIC50 (K562): 5.74; Ratio IC50 (HEK293 [11]): 0.4; fold change (FC) [12]: 85; Activity (BXPC-3 [13]): 13.8 days; Ratio IC50 [14]: 21; Ratio IC50 [15]: 3.7; pIC50 (HT-1080): 5.39; pIC50 (HCT-116): 5.23; pIC50 (PANC-1): 5.19; pIC50 [3]: 5.70; Activity (BXPC-3 [16]): 15.6 days; Activity (BAEC [17]): Active; pIC50 [18]: 5.46; Activity (BXPC-3 [19]): Active; fold change (FC) [20]: 9; Ratio IC50 [21]: 0.8; Ratio IC50 [22]: 6; Activity (BXPC-3 [23]): Active; Activity (BAEC [24]): inactive; pIC50 [4]: 5.62; Activity (Mus musculus [25]): Non-toxic; Activity [26]: 16 nM; Ratio IC50 (HEK293 [27]): 0.5; pIC50 (BXPC-3 [5]): 4.68; pIC50 [28]: 6.89; Ratio IC50 (HEK293 [29]): 1.3; Activity (BAEC [30]): inactive; Activity [6]: 440 nM; fold change (FC) [31]: 10; Ratio IC50 (HEK293 [32]): 1.1; Activity (BXPC-3 [33]): Active; Ratio IC50 (HEK293 [34]): 1.2; pIC50 (MCF7): 5.03; Ratio IC50 [35]: 8; pIC50 [7]: 5.28; Ratio IC50 (BXPC-3 [36]): 20; Ratio IC50 [37]: 4.6; pIC50 [38]: 7.70; Ratio IC50 [39]: 44
